According to article PMC4688279 (Prostaglandins & other lipid mediators, 2015):
Values joined by “and” are separate entries in the source; they are usually repeats but may differ in a detail not shown here. Equal entries are not always repeated. Where two headings read alike, the source gives them in different places.

Legend:
[1] = Chemical stability of TPPU in drinking water; format: physicochemical; settings: 0.2% PEG400 in water, 8 days, plastic water bottles
mice sEH = settings: read-out: IC50 sEH; cited from earlier work
[2] = mice, three weeks drinking water, cited from earlier work
[3] = cynomolgus monkeys, single oral dose 0.3 mg/kg; cited from earlier work
[4] = mice, cited from earlier work; for Cmax: read-out: Cmax in blood
human sEH = settings: read-out: IC50 sEH; cited from earlier work
[5] = format: in vivo; settings: rat
primary rat hepatocytes = assay: Metabolic stability in primary rat hepatocytes; format: in vitro ADME; settings: for initially added TPPU remaining intact: after 20 hours, n=6
How it was run: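 Rat hepatocytes were isolated by portal-vein perfusion with oxygenated 2 mM EDTA buffer (37°C, 40 mL/min, 45 min), then purified on a 58% Percoll gradient (800 × g, 5 min). 1×10^5 cells were plated and allowed to attach for 4 h. Test compound (1 or 10 μM) was added in DMEM, 0.1% DMSO final; n=6. One medium aliquot was frozen directly. The other was deconjugated with glucuronidase (10.000 U/mL) and sulfatase (700 U/mL) in acetate buffer, pH 5.0, for 24 h.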

rat sEH = settings: read-out: IC50 sEH; cited from earlier work
Caco-2 cells = assay: Caco-2 transwell model of in vitro intestinal absorption; format: in vitro ADME, human; settings: after 6 hours of incubation

For `CCC(=O)N1CCC(NC(=O)Nc2ccc(OC(F)(F)F)cc2)CC1` [TPPU], the “recovery in drinking water (chemical stability)” value ([1]; 0.2 mg/L) is given as 103 ± 3.2%, the “recovery in drinking water (chemical stability)” value ([1]; 10 mg/L) is given as 109 ± 4.9% and the IC50 (mice sEH) is given as 6 nM. The plasma level ([2]; 0.2 mg/kg BW daily) was 610 ± 130 nM, the plasma level ([2]; 0.6 mg/kg BW daily) was 1800 ± 445 nM and the Cmax [3] was 700 ± 600 nM. The bioavailability ([4]; oral gavage 0.1–3 mg/kg, based on AUC) was 31–41%, the Cmax ([4]; single dose p.o. 0.1 mg/kg) was 270 nM and the Cmax ([4]; single dose p.o. 0.3 mg/kg) was 1700 nM. For the same molecule, the IC50 (human sEH) was […], the “plasma concentration lower than whole blood concentration” value ([5]; day 8) was […] and the “blood concentration at steady state” value ([5]; drinking water 5 mg/L (0.5 mg/kg BW), after 8 days) was […]. For the same molecule, the distribution into brain ([5]; drinking water, day 8) was “A significant portion also crosses the blood brain barrier”, the “liver tissue level in comparison to heart tissue” value ([5]; group with the highest TPPU concentration, day 8) was “about 3.5 fold” and the “recovery of TPPU after glucuronidase/sulfatase treatment of the medium” value (primary rat hepatocytes; 1 μM TPPU) was 93 ± 9.3%. The “initially added TPPU remaining intact” value (primary rat hepatocytes; 1 μM TPPU) was 87 ± 3.5%, the “recovery of TPPU after glucuronidase/sulfatase treatment of the medium” value (primary rat hepatocytes; 10 μM TPPU) was 90 ± 5.9% and the “initially added TPPU remaining intact” value (primary rat hepatocytes; 10 μM TPPU) was 90 ± 1.6% and 90%. The IC50 (rat sEH) was […] and the “added amount detected on the basolateral side” value (Caco-2 cells) was 66%.
